Results: ChEMBL document CHEMBL4346690, “Structure-activity relationship studies of (E)-3,4-dihydroxystyryl alkyl sulfones as novel neuroprotective agents based on improved antioxidant, anti-inflammatory activities and BBB permeability” (Eur J Med Chem, 2019)
Activity calls are given as the source filed them. The rule behind the calls is not given here.

Key:
PC-12 [1] = assay: Neuroprotection activity in rat PC12 cells assessed as reduction in H2O2-induced cell death preincubated for 3 hrs followed by H2O2 addition and measured after 3 hrs by MTS assay; assay type: functional, cell-based
How it was run: (§1)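 PC12 cells plated at 2 × 10^5 cells mL−1 for 1 day, pretreated 3 h with compounds, then H2O2 (final 400 µM) for 3 h. Viability by MTS at 490 nm relative to untreated cells (100%); single-concentration tests at 2.5, 5, 10 µM and IC50 values; mean ± SD, n = 3.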

PC-12 [2] = assay: Neuroprotection against H2O2-induced cell death in rat PC12 cells assessed as decrease in early apoptotic cells at 10 uM preincubated for 3 hrs followed by H2O2 addition and measured 3 hrs by Annexin V-FITC/propidium iodide staining based fluorescence microscopic method; assay type: functional
How it was run: (§2)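 PC12 cells (1.5 × 10^5 cells mL−1, 35 mm dishes) plated 1 day, pretreated 3 h at 2.5 or 10 µM, then exposed to H2O2 (final 400 µM) for 3 h. Washed with ice-cold PBS, stained with Annexin V-FITC and PI in binding buffer for 5 min at 25 °C in the dark, and counted by fluorescence microscopy as early (AV+) or late (AV+PI+) apoptotic cells.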

PC-12 [3] = assay: Neuroprotection activity in rat PC12 cells assessed as reduction in 6-OHDA-induced cell damages at 10 uM preincubated for 3 hrs followed by H2O2 addition and measured after 24 hrs by MTT assay relative to control; assay type: functional, cell-based; details: in the assay text read “6-OHDA addition” for “H2O2 addition”
How it was run: (§3)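 PC12 cells plated at 2 × 10^5 cells mL−1 for 1 day, pretreated 3 h with compounds at 2.5, 5 or 10 µM, then 6-OHDA (final 250 µM) added for 24 h. Viability by MTT, absorbance 570 nm; untreated cells = 100%; mean ± SD, n = 3.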

PC-12 [4] = assay: Neuroprotection against H2O2-induced cell death in rat PC12 cells assessed as decrease in late apoptotic cells at 10 uM preincubated for 3 hrs followed by H2O2 addition and measured 3 hrs by Annexin V-FITC/propidium iodide staining based fluorescence microscopic method; assay type: functional; how it was run: as §2
[5] = Cytotoxicity against rat PC12 cells assessed as cell viability at 100 uM after 24 hrs by MTT assay; assay type: cell-based, PC-12; details: read-out: Activity
How it was run: (§4)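 Cells kept in high-glucose DMEM with 10% FBS and 1% PS at 37 °C, 5% CO2. Plated 1 day, then compounds for 24 h; viability by MTT at 100 µM as ODtreated/ODcontrol × 100%, untreated = 100%. Mean ± SD, n = 3.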

[6] = Anti-neuroinflammatory activity in […] BV2 cells assessed as reduction in LPS-induced NO production preincubated for 3 hrs followed by LPS stimulation for 24 hrs by Griess assay; assay type: functional, cell-based; details: BV-2
How it was run: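 BV2 microglia seeded 3 × 10^5 cells mL−1 for 1 day; compounds in medium added for 3 h, then LPS (final 100 ng mL−1) for a further 24 h. Supernatant mixed with Griess reagent, absorbance at 540 nm. Inhibition % from NO release of LPS-only, unstimulated and compound+LPS wells; IC50 reported; mean ± SD, n = 3.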

[7] = Antioxidant activity assessed as DPPH radical scavenging activity after 1 hr by […]; assay type: functional
How it was run: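 DPPH (0.2 mM) in ethanol mixed with sample, kept 1 h at room temperature, absorbance read at 517 nm. Scavenging % = [1−(Ac−Ab)/A0]×100, where Ab is the sample in ethanol without DPPH and A0 is the ethanol+DPPH control. EC50 reported; vitamin C used as reference antioxidant; mean ± SD, n = 3.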

[8] = Cytotoxicity against […] BV2 cells assessed as cell viability at 100 uM after 24 hrs by MTT assay; assay type: cell-based; details: read-out: Activity; how it was run: as §4
[9] = Inhibition of soybean 15-LOX using arachidonic acid or linoleic acid as substrate incubated for 10 mins by colorimetric lipoxygenase inhibitor screening assay kit method; parameters: species or system Glycine max
How it was run: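 Soybean 15-LOX in a colorimetric kit: enzyme plus compound (1.25–100 µM, in assay buffer), reaction started with arachidonic or linoleic acid substrate, shaken at least 10 min. Chromogen added to stop and develop, absorbance at 490–500 nm; IC50 determined, mean ± SD, n = 3.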

[10] = Cytotoxicity against […] BV2 cells assessed as cell viability at 0.625 to 40 uM after 24 hrs by MTS assay; assay type: cell-based; details: read-out: Activity
How it was run: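 Viability of BV2 cells read by MTS under the NO-assay conditions: 3 h compound (0.625–40 µM) pretreatment followed by LPS 100 ng mL−1 for 24 h.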

PC-12 [11] = assay: Neuroprotection against H2O2-induced cell death in rat PC12 cells assessed as decrease in apoptotic cells at 2.5 uM preincubated for 3 hrs followed by H2O2 addition and measured 3 hrs by Annexin V-FITC/propidium iodide staining based fluorescence microscopic method; assay type: functional; how it was run: as §2
PC-12 [12] = assay: Neuroprotection activity in rat PC12 cells assessed as reduction in 6-OHDA-induced cell damages at 2.5 uM preincubated for 3 hrs followed by H2O2 addition and measured after 24 hrs by MTT assay relative to control; assay type: functional, cell-based; details: in the assay text read “6-OHDA addition” for “H2O2 addition”; how it was run: as §3
PC-12 [13] = assay: Neuroprotection against H2O2-induced cell death in rat PC12 cells assessed as increase in cell viability at 2.5 to 5 uM preincubated for 3 hrs followed by H2O2 addition and measured after 3 hrs by MTS assay; assay type: functional, cell-based; how it was run: as §1
PC-12 [14] = assay: Neuroprotection against H2O2-induced cell death in rat PC12 cells assessed as increase in cell viability at 5 uM preincubated for 3 hrs followed by H2O2 addition and measured after 3 hrs by MTS assay relative to CAPE; assay type: functional
How it was run: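 PC12 cells plated at 2 × 10^5 cells/mL for 1 day, pretreated with compound (2.5, 5, 10 µM) for 3 h, then H2O2 added (final 400 µM) for 3 h. Viability read by MTS at 490 nm, untreated cells = 100%. Mean ± SD, n = 3.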

[15] = Potency index, ratio of IC50 for CAPE to IC50 for test compound for anti-neuroinflammatory activity in […] BV2 cells; assay type: functional
[16] = Potency index, ratio of IC50 for (E)-4-(2-((3-phenylpropyl)sulfonyl)vinyl)benzene-1,2-diol to IC50 for test compound for anti-neuroinflammatory activity in […] BV2 cells; assay type: functional

IC50 [9] [µM]	Structure (SMILES)	IC50 (PC-12 [1]) [µM]	Activity (PC-12 [2])	Activity (PC-12 [3])	Activity (PC-12 [4])	viability at 24 h, 100 µM [5] [%]	IC50 [6] [µM]	EC50 [7] [µM]	viability at 24 h, 100 µM [8] [%]	viability at 24 h, up to 40 µM [10] [%]	Activity (PC-12 [11])	Activity (PC-12 [12])	Activity (PC-12 [13])	Activity (PC-12 [14]) [%]	Ratio IC50 [15]	Ratio IC50 [16]
140	O=S(=O)(/C=C/c1ccc(O)c(O)c1)CCCc1ccccc1	1.86	Active	Active	Active	86.1	13.4	11.5	72	> 90	Active					
2.1	CC(Cc1ccc(O)c(O)c1)C(C)Cc1ccc(O)c(O)c1 (stereo not drawn) [NORDIHYDROGUAIARETIC ACID]															

Structure (SMILES)	IC50 [9] [µM]	IC50 (PC-12 [1]) [µM]	Activity (PC-12 [2])	Activity (PC-12 [3])	Activity (PC-12 [4])	viability at 24 h, 100 µM [5] [%]	IC50 [6] [µM]	EC50 [7] [µM]	viability at 24 h, 100 µM [8] [%]	viability at 24 h, up to 40 µM [10] [%]	Activity (PC-12 [11])	Activity (PC-12 [12])	Activity (PC-12 [13])	Activity (PC-12 [14]) [%]	Ratio IC50 [15]	Ratio IC50 [16]
O=S(=O)(/C=C/c1ccc(O)c(O)c1)CCCC1CCCC1	103	1.28	Active	Active	Active	70.5	1.6	6.3	72.4	> 90	Active	Active	Active	30	4	8
